Laboratory results taken from ChEMBL document CHEMBL4346654 (Eur J Med Chem, 2019).
Converted amounts (≈) assume the structure as drawn.

Legend:
Format in all cases: functional
Haemophilus influenzae [1] = experiment: Selectivity ratio of MBC to MIC for azithromycin-susceptible Haemophilus influenzae ATCC 49247
Method in brief: (§1)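 Isolates were identified by 16S rDNA sequencing. MIC was determined by CLSI-recommended two-fold broth dilution. For MBC, samples from 1–8 fold MIC were transferred to culture medium and subcultured for 24 h without antibiotic.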

Streptococcus pyogenes [2] = experiment: Bactericidal activity against MLS-resistant Streptococcus pyogenes 12-206 expressing constitutive ermA gene pretreated followed by subculture in absence of compound measured after 24 hrs
Method in brief: (§2)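 MBC assay. Following MIC determination by CLSI standard two-fold broth dilution, samples at 1–8 fold MIC were transferred to fresh culture medium. They were subcultured for 24 h without antibiotic. Isolates were identified by 16S rDNA sequencing. S. aureus ATCC 29213 was used as a control strain.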

Streptococcus pneumoniae [3] = experiment: Selectivity ratio of MBC to MIC for penicillin-susceptible Streptococcus pneumoniae PU 09 expressing mef gene; method in brief: as §1
Moraxella catarrhalis [4] = experiment: Antibacterial activity against erythromycin-susceptible Moraxella catarrhalis 13L332 assessed as reduction in microbial growth by CLSI based two-fold broth dilution method
Streptococcus pyogenes [5] = experiment: Selectivity ratio of MBC to MIC for Streptococcus pyogenes 12-207 expressing mef gene; method in brief: as §1
Streptococcus pneumoniae [6] = experiment: Antibacterial activity against penicillin-susceptible Streptococcus pneumoniae PU 09 expressing mef gene assessed as reduction in microbial growth by CLSI based two-fold broth dilution method
Haemophilus influenzae [7] = experiment: Bactericidal activity against azithromycin-susceptible Haemophilus influenzae ATCC 49247 pretreated followed by subculture in absence of compound measured after 24 hrs; method in brief: as §1
Staphylococcus aureus [8] = experiment: Antibacterial activity against MLS-resistant Staphylococcus aureus PU 32 expressing inducible ermA gene assessed as reduction in microbial growth by CLSI based two-fold broth dilution method
Streptococcus pneumoniae [9] = experiment: Bactericidal activity against penicillin-susceptible Streptococcus pneumoniae PU 09 expressing mef gene pretreated followed by subculture in absence of compound measured after 24 hrs; method in brief: as §1
Moraxella catarrhalis [10] = experiment: Bactericidal activity against erythromycin-susceptible Moraxella catarrhalis 13L332 pretreated followed by subculture in absence of compound measured after 24 hrs; method in brief: as §1
Streptococcus pyogenes [11] = experiment: Antibacterial activity against MLS-resistant Streptococcus pyogenes 01-968 expressing inducible ermB gene assessed as reduction in microbial growth by CLSI based two-fold broth dilution method
Streptococcus pneumoniae [12] = experiment: Bactericidal activity against Streptococcus pneumoniae 07P390 expressing constitutive ermB gene pretreated followed by subculture in absence of compound measured after 24 hrs; method in brief: as §1
Streptococcus pyogenes [13] = experiment: Selectivity ratio of MBC to MIC for MLS-resistant Streptococcus pyogenes 12-206 expressing constitutive ermA gene
Method in brief: (§3)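 MBC/MIC ratio. MIC was measured by CLSI standard two-fold broth dilution. MBC was measured by transferring samples at 1–8 fold MIC to culture medium and subculturing for 24 h without antibiotic. Isolates were identified by 16S rDNA sequencing.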

Haemophilus influenzae [14] = experiment: Antibacterial activity against azithromycin-susceptible Haemophilus influenzae ATCC 49247 assessed as reduction in microbial growth by CLSI based two-fold broth dilution method
Staphylococcus aureus [15] = experiment: Bactericidal activity against MLS/methicillin-resistant Staphylococcus aureus PU 32 expressing inducible ermA gene pretreated followed by subculture in absence of compound measured after 24 hrs; method in brief: as §2
Streptococcus pneumoniae [16] = experiment: Antibacterial activity against erythromycin-susceptible Streptococcus pneumoniae ATCC49619 assessed as reduction in microbial growth by CLSI based two-fold broth dilution method
Streptococcus pneumoniae [17] = experiment: Antibacterial activity against Streptococcus pneumoniae 07P390 expressing constitutive ermB gene assessed as reduction in microbial growth by CLSI based two-fold broth dilution method
Streptococcus pyogenes [18] = experiment: Antibacterial activity against Streptococcus pyogenes 12-207 expressing mef gene assessed as reduction in microbial growth by CLSI based two-fold broth dilution method
Moraxella catarrhalis [19] = experiment: Selectivity ratio of MBC to MIC for erythromycin-susceptible Moraxella catarrhalis 13L332; method in brief: as §1
Staphylococcus aureus [20] = experiment: Bactericidal activity against MLS-resistant Staphylococcus aureus PU 20 expressing constitutive ermC gene pretreated followed by subculture in absence of compound measured after 24 hrs; method in brief: as §2
Staphylococcus aureus [21] = experiment: Antibacterial activity against MLS-resistant Staphylococcus aureus PU 20 expressing constitutive ermC gene assessed as reduction in microbial growth by CLSI based two-fold broth dilution method
Streptococcus pneumoniae [22] = experiment: Bactericidal activity against erythromycin-susceptible Streptococcus pneumoniae ATCC49619 pretreated followed by subculture in absence of compound measured after 24 hrs; method in brief: as §1
Streptococcus pyogenes [23] = experiment: Bactericidal activity against Streptococcus pyogenes 12-207 expressing mef gene pretreated followed by subculture in absence of compound measured after 24 hrs; method in brief: as §1
Streptococcus pyogenes [24] = experiment: Bactericidal activity against MLS-resistant Streptococcus pyogenes 01-968 expressing inducible ermB gene pretreated followed by subculture in absence of compound measured after 24 hrs; method in brief: as §2
Streptococcus pneumoniae [25] = experiment: Selectivity ratio of MBC to MIC for Streptococcus pneumoniae 07P390 expressing constitutive ermB gene; method in brief: as §1
Streptococcus pyogenes [26] = experiment: Antibacterial activity against MLS-resistant Streptococcus pyogenes 12-206 expressing constitutive ermA gene assessed as reduction in microbial growth by CLSI based two-fold broth dilution method
Streptococcus pyogenes [27] = experiment: Selectivity ratio of MBC to MIC for MLS-resistant Streptococcus pyogenes 01-968 expressing inducible ermB gene; method in brief: as §3
Staphylococcus aureus [28] = experiment: Selectivity ratio of MBC to MIC for MLS/methicillin-resistant Staphylococcus aureus PU 32 expressing inducible ermA gene; method in brief: as §3
Streptococcus pneumoniae [29] = experiment: Selectivity ratio of MBC to MIC for erythromycin-susceptible Streptococcus pneumoniae ATCC49619; method in brief: as §1

Row | Compound | Selectivity ratio (Streptococcus pneumoniae [3]) | MIC (Moraxella catarrhalis [4]) [µg/mL] | Selectivity ratio (Streptococcus pyogenes [5]) | MIC (Streptococcus pneumoniae [6]) [µg/mL] | MBC (Haemophilus influenzae [7]) [µg/mL] | MIC (Staphylococcus aureus [8]) [µg/mL] | MBC (Streptococcus pneumoniae [9]) [µg/mL] | MBC (Moraxella catarrhalis [10]) [µg/mL] | MIC (Streptococcus pyogenes [11]) [µg/mL] | MBC (Streptococcus pneumoniae [12]) [µg/mL] | MIC (Haemophilus influenzae [14]) [µg/mL] | MBC (Staphylococcus aureus [15]) [µg/mL] | MIC (Streptococcus pneumoniae [16]) [µg/mL] | MIC (Streptococcus pneumoniae [17]) [µg/mL] | MIC (Streptococcus pyogenes [18]) [µg/mL] | Selectivity ratio (Moraxella catarrhalis [19]) | MIC (Staphylococcus aureus [21]) [µg/mL] | MBC (Streptococcus pneumoniae [22]) [µg/mL] | MBC (Streptococcus pyogenes [23]) [µg/mL] | MBC (Streptococcus pyogenes [24]) [µg/mL] | also measured
1 | CC[C@H]1OC(=O)[C@@](C)(F)C(=O)[C@H](C)[C@@H](O[C@@H]2O[C@H](C)C[C@H](N(C)C)[C@H]2O)[C@](C)(OC)C[C@@H](C)/C(=N\OC/C=C/c2ccc3c(c2)c(=O)c(C(=O)NC)cn3CC)[C@H](C)[C@H]2OC(=O)O[C@@]21C | 1 | 8 | 4 | 0.5 | 256 (≈ 280 µM) | 2 | 0.5 (≈ 0.546 µM) | 64 (≈ 69.9 µM) | 0.016 | > 2 | 128 | > 16 | ≤ 0.008 | 0.25 | 0.25 | 8 | 128 | ≤ 0.008 | 1 (≈ 1.09 µM) | > 0.125 | Selectivity ratio (Haemophilus influenzae [1]): 2; MBC (Streptococcus pyogenes [2]): > 8 µg/mL; Selectivity ratio (Streptococcus pyogenes [13]): >8; MBC (Staphylococcus aureus [20]): > 256 µg/mL; Selectivity ratio (Streptococcus pneumoniae [25]): >8; MIC (Streptococcus pyogenes [26]): 1 µg/mL; Selectivity ratio (Streptococcus pyogenes [27]): >8; Selectivity ratio (Staphylococcus aureus [28]): >8
2 | CC[C@H]1OC(=O)[C@@](C)(F)C(=O)[C@H](C)[C@@H](O[C@@H]2O[C@H](C)C[C@H](N(C)C)[C@H]2O)[C@](C)(OC/C=C/c2ccc3c(c2)c(=O)c(C(=O)NC)cn3CC)C[C@@H](C)/C(=N\OC)[C@H](C)[C@H]2OC(=O)O[C@@]21C | 2 | 0.5 | 4 | 0.5 | > 256 | 0.25 | 1 (≈ 1.09 µM) | 4 (≈ 4.37 µM) | ≤ 0.002 | > 0.25 | 256 | > 2 | ≤ 0.008 | 0.031 | 0.062 | 8 | > 256 | ≤ 0.008 | 0.25 (≈ 0.273 µM) | 0.008 (≈ 0.00874 µM) | MBC (Streptococcus pyogenes [2]): > 0.016 µg/mL; Selectivity ratio (Streptococcus pyogenes [13]): >8; Selectivity ratio (Streptococcus pneumoniae [25]): >8; MIC (Streptococcus pyogenes [26]): ≤ 0.002 µg/mL; Selectivity ratio (Streptococcus pyogenes [27]): >=4; Selectivity ratio (Staphylococcus aureus [28]): >8
3 | CC[C@H]1OC(=O)[C@@](C)(F)C(=O)[C@H](C)[C@@H](O[C@@H]2O[C@H](C)C[C@H](N(C)C)[C@H]2O)[C@](C)(OC/C=C/c2ccc3c(c2)c(=O)c(C(N)=O)cn3CC)C[C@@H](C)/C(=N\OC)[C@H](C)[C@H]2OC(=O)O[C@@]21C | 1 | 0.5 | 4 | 0.25 | 128 (≈ 142 µM) | 0.25 | 0.25 (≈ 0.277 µM) | > 4 | ≤ 0.002 | > 0.062 | 64 | > 2 | ≤ 0.008 | ≤ 0.008 | 0.062 | >8 | > 256 | ≤ 0.008 | 0.25 (≈ 0.277 µM) | 0.008 (≈ 0.00888 µM) | Selectivity ratio (Haemophilus influenzae [1]): 2; MBC (Streptococcus pyogenes [2]): > 0.016 µg/mL; Selectivity ratio (Streptococcus pyogenes [13]): >8; Selectivity ratio (Streptococcus pneumoniae [25]): >8; MIC (Streptococcus pyogenes [26]): ≤ 0.002 µg/mL; Selectivity ratio (Streptococcus pyogenes [27]): >=4; Selectivity ratio (Staphylococcus aureus [28]): >8
4 | CC[C@H]1OC(=O)[C@@](C)(F)C(=O)[C@H](C)[C@@H](O[C@@H]2O[C@H](C)C[C@H](N(C)C)[C@H]2O)[C@](C)(OC/C=C/c2ccc3c(c2)c(=O)c(C(=O)NC)cn3C2CC2)C[C@@H](C)/C(=N\OC)[C@H](C)[C@H]2OC(=O)O[C@@]21C | 2 | 1 | 4 | 0.25 | 32 (≈ 34.5 µM) | 1 | 0.5 (≈ 0.539 µM) | > 8 | ≤ 0.002 | > 0.062 | 32 | > 8 | ≤ 0.008 | ≤ 0.008 | 0.125 | >8 | 256 | ≤ 0.008 | 0.5 (≈ 0.539 µM) | > 0.016 | Selectivity ratio (Haemophilus influenzae [1]): 1; MBC (Streptococcus pyogenes [2]): > 0.25 µg/mL; Selectivity ratio (Streptococcus pyogenes [13]): >8; MBC (Staphylococcus aureus [20]): > 256 µg/mL; Selectivity ratio (Streptococcus pneumoniae [25]): >8; MIC (Streptococcus pyogenes [26]): 0.031 µg/mL; Selectivity ratio (Streptococcus pyogenes [27]): >8; Selectivity ratio (Staphylococcus aureus [28]): >8
5 | CC[C@H]1OC(=O)[C@H](C)[C@@H](O[C@H]2C[C@@](C)(OC)[C@@H](O)[C@H](C)O2)[C@H](C)[C@@H](O[C@@H]2O[C@H](C)C[C@H](N(C)C)[C@H]2O)[C@](C)(O)C[C@@H](C)CN(C)[C@H](C)[C@@H](O)[C@]1(C)O [AZITHROMYCIN] | 2 | 0.031 | 1 | 8 | 8 (≈ 10.7 µM) | 32 | 16 (≈ 21.4 µM) | 0.25 (≈ 0.334 µM) | 8 | > 256 | 2 | 32 (≈ 42.7 µM) | 0.062 | 256 | 16 | 8 | > 256 | 0.25 (≈ 0.334 µM) | 16 (≈ 21.4 µM) | > 64 | Selectivity ratio (Haemophilus influenzae [1]): 4; Selectivity ratio (Streptococcus pneumoniae [29]): 4; MIC (Streptococcus pyogenes [26]): > 256 µg/mL; Selectivity ratio (Streptococcus pyogenes [27]): >8; Selectivity ratio (Staphylococcus aureus [28]): 1
